For data set [1], the target named is T1, C-X-C chemokine receptor type 3 (Homo sapiens) (UniProt P49682).
T1 sequence (whole entry): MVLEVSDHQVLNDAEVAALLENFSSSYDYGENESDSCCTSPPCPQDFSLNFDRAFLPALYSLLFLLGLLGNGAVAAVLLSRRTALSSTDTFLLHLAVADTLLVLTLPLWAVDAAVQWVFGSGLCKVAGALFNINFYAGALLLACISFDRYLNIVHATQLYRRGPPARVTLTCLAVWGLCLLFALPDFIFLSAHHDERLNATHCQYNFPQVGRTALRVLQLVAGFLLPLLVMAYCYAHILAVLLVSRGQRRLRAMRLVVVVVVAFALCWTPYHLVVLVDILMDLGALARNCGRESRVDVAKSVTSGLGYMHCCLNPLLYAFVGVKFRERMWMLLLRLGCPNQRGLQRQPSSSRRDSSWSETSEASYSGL
In words: Positive allosteric modulation of ProLink1-tagged wild type CXCR3 (unknown origin) expressed in HEK293T cells assessed as beta-arrestin-2 recruitment incubated for 4 hrs by chemiluminescence-based microplate reader method. In kind it is cell-based. To be noted: HEK-293T. The method, boiled down: (§1)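 HEK293 cells stably expressing β-gal enzyme acceptor, transiently transfected with PK1- or PK2-tagged wild-type CXCR3, 2000 cells/well, grown overnight at 37 °C. Compounds or CXCL11 in PBS pH 7.4 with 0.20% BSA added for 4 h. Detection mix 60 min at room temperature, then chemiluminescence read. Efficacy expressed as % of CXCL11 effect. Two to three experiments in triplicate.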

The nature of data set [2]: Cytotoxicity against HEK293T cells expressing CXCR3 at 10 uM incubated overnight by ApoTox-Glo Triplex assay. The class given is cell-based. To be noted: human, hek-293t. A digest of the protocol:
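10,000 HEK293T cells stably expressing CXCR3 incubated overnight with compound at 10 µM. ApoTox-Glo triplex. Viability read by fluorescence at 400Ex/505Em (GF-AFC) and cytotoxicity at 485Ex/520Em (bis-AAF-R110), each after a 30 min reagent step. Caspase-3/7 luminescence then read after a further 30 min.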

In data set [3] the target is T1, C-X-C chemokine receptor type 3 (Homo sapiens). In words: Inhibition of CXCL10-mediated activation of human CXCR3 expressed in HEK cells. In kind it is cell-based. To be noted: HEK293.
Data set [4] shares this target. In words: Antagonist activity at CXCR3 (unknown origin) expressed in HEK293 cells assessed as inhibition of CXCL11-mediated cell migration after 5 hrs by transwell migration assay. The class given is cell-based. The method, boiled down: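 CXCR3-transfected HEK293 cells (calcium phosphate, used 48 h post-transfection), serum-starved, pre-incubated 15 min with compound. Compound present in both upper chamber (1 × 10^5 cells/well, 0.2% serum DMEM) and lower chamber containing CXCL11. Migration 5 h at 37 °C. Migrated cells fixed in 3.7% formaldehyde, stained with crystal violet, counted in 5 predefined areas.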

For data set [5] the target is unchanged. In words: Induction of C-terminal eGFP-tagged CXCR3 (unknown origin) internalization expressed in HEK293T cells at 1 to 10 uM after 60 mins by scanning laser confocal microscopy. In kind it is cell-based. To be noted: HEK-293T. The method, boiled down: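 HEK293T cells transiently transfected with C-terminally eGFP-tagged CXCR3, moved to poly-L-lysine coverslips at 24 h. Two days post-transfection, treated 60 min at 37 °C with compound (10 µM and 1 µM) or 100 nM CXCL11. Fixed in 4% paraformaldehyde and imaged by confocal laser scanning microscopy.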

For data set [6] the target is unchanged. In words: Positive allosteric modulation of CXCR3 (unknown origin) expressed in HEK293 cells assessed as induction of cell migration at 100 nM after 5 hrs by transwell migration assay relative to control. The class given is cell-based. The method, boiled down: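 HEK293 cells transiently transfected with CXCR3 by calcium phosphate, used 48 h later, serum-starved. Compound placed in lower (source) chamber in 0.2% serum DMEM. Cells (1 × 10^5/well) in upper chamber, 5 h migration at 37 °C. Crystal-violet-stained migrated cells counted in 5 predefined areas and compared with buffer control.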

For data set [7] the target is unchanged. In words: Displacement of [125I]CXCL11 from human CXCR3 isoform 1 expressed in African green monkey COS7 cells after 3 hrs by liquid scintillation counting method. To be noted: COS-7. In kind it is cell-based. The method, boiled down: (§2)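 Cells washed in 50 mM HEPES/5 g/L BSA and chilled 15 min at 4 °C. Ligands added, then 10-15 pM [125I]CXCL11 (Chloramine-T labelled, HPLC-purified). Incubation 3 h at 4 °C, washes, bound radioactivity read by liquid scintillation.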
In general terms: Loss of bound radioactivity is the signal in a displacement assay; it reports binding, not function.

For data set [8] the target is unchanged. In words: Displacement of [125I]CXCL11 from human CXCR3 isoform 1 expressed in African green monkey COS7 cells at 1 uM after 3 hrs by liquid scintillation counting method. In kind it is cell-based. To be noted: COS-7. A digest of the protocol:
as §2

Data set [9] shares this target. In words: Inhibition of CXCL11-mediated activation of human CXCR3 expressed in HEK cells. The class given is cell-based. To be noted: HEK293.
The target is the same in data set [10]. In words: Positive allosteric modulation of human CXCR3 expressed in HEK293T cell membranes after 30 mins by [35S]GTPgammaS incorporation assay relative to CXCL11. In kind it is functional. To be noted: HEK-293T. The method, boiled down:
(§3)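 Membranes from HEK293 cells stably expressing CXCR3 (30 µg/mL protein) in 20 mM HEPES, 10 mM MgCl2, 100 mM NaCl, 100 mg/L saponin, pH 7.4. Compound plus 1 µM GDP preincubated 30 min at 37 °C, then 0.10 nM [35S]GTPγS added for 30 min at 37 °C. Filtered on GF/B and counted. Efficacy expressed as % of CXCL11. Three experiments in triplicate, pEC50 by nonlinear regression.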
For orientation: GTPγS resists hydrolysis and so accumulates on activated G proteins.

Data set [11] shares this target. In words: Positive allosteric modulation of ProLink1-tagged wild type CXCR3 (unknown origin) expressed in HEK293T cells assessed as beta-arrestin-2 recruitment incubated for 4 hrs by chemiluminescence-based microplate reader method relative to CXCL11. In kind it is cell-based. To be noted: HEK-293T. The method, boiled down: as §1
A general note: Recruitment of arrestin is a read-out of receptor activation apart from second messengers.

Data set [12] shares this target. In words: Induction of FLAG-tagged CXCR3 (unknown origin) internalization expressed in HEK293T cells at 10 uM after 60 mins by ELISA. The class given is cell-based. To be noted: HEK-293T. The method, boiled down: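 FLAG-CXCR3-transfected HEK293T cells replated on poly-D-lysine. At 48 h, serum-free DMEM with compound (10 µM) or CXCL11 (100 nM) for 1 h at 37 °C. Cells fixed in 4% formaldehyde. Surface receptor detected with anti-FLAG antibody and peroxidase-conjugated anti-mouse IgG, o-phenylenediamine substrate, stopped with 1M H2SO4, absorbance at 492 nm.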

Data set [13] has the same target. In words: Positive allosteric modulation of ProLink2-tagged wild type CXCR3 (unknown origin) expressed in HEK293T cells assessed as beta-arrestin-2 recruitment incubated for 4 hrs by chemiluminescence-based microplate reader method relative to CXCL11. The class given is cell-based. To be noted: HEK-293T. A digest of the protocol:
as §1

Data set [14] has the same target. In words: Positive allosteric modulation of human CXCR3 expressed in HEK293T cell membranes after 30 mins by [35S]GTPgammaS incorporation assay. The class given is functional. To be noted: HEK-293T. A digest of the protocol:
as §3

Data set [15] has the same target. In words: Effect on CXCL11-induced beta-arrestin-2 recruitment to wild type CXCR3 (unknown origin) expressed in HEK293T cells at 10 to 1000 nM incubated for 4 hrs by chemiluminescence-based microplate reader method. To be noted: HEK-293T. The class given is cell-based.
Data set [16] shares this target. In words: Positive allosteric modulation of ProLink1-tagged wild type CXCR3 (unknown origin) expressed in HEK293T cells assessed as beta-arrestin-2 recruitment at 10 uM incubated for 4 hrs by chemiluminescence-based microplate reader method. In kind it is cell-based. To be noted: HEK-293T. The method, boiled down: as §1

Here are results for five compounds from ChEMBL document CHEMBL3784986, “Discovery and Characterization of Biased Allosteric Agonists of the Chemokine Receptor CXCR3” (J Med Chem, 2016).

Active and inactive are the calls of the source. The rule behind the calls is not given here.

For `COc1ccc(C(=O)CCC(=O)N2Cc3ccccc3C[C@H]2C(=O)NCCCC[C@H](NC(=O)OC(C)(C)C)C(=O)NCC(c2ccccc2)c2ccccc2)cc1`, the pEC50 result in data set [1] is “inactive”. In addition, the Activity result in data set [2] is given as “Non-toxic”. The inhibition result in data set [3], in data set [4], in data set [7], in data set [8] and in data set [9] was “inactive” throughout. In addition, the result in [5] was inactive. Further, in data set [6], the fold change (FC) is 0.25. For the same compound, the Efficacy in data set [10] was 50%. Also, in [11], the Efficacy entry was “inactive”.
Take `CC(C)(C)OC(=O)N[C@@H](CCCCNC(=O)[C@@H]1Cc2ccccc2CN1C(=O)CCC(=O)c1ccccc1)C(=O)NCC(c1ccccc1)c1ccccc1`: the Activity entry in [2] is reported as “Non-toxic”. Besides, the inhibition result in data set [3], in [4], in [7], in data set [8] and in [9] was “inactive” in each case. In addition, the outcome in [5] and in data set [12] was Active. Moreover, the Efficacy was 66% in data set [13] and 30% in [11]. In addition, in data set [6], the fold change (FC) was 0.25. Further, in data set [14], the pEC50 result is “inactive”. In data set [10], the Efficacy result is “inactive”. In addition, in [15], the result was inactive.
Consider `CC(C)(C)OC(=O)NCCCC[C@H](NC(=O)[C@@H]1Cc2ccccc2CN1C(=O)CCC(=O)c1ccccc1)C(=O)NCC(c1ccccc1)c1ccccc1`, for which the Activity in data set [16] is 70%. In data set [10], this compound came in with an Efficacy of 47%.
For the compound `CC(C)(C)OC(=O)N[C@@H](CCCCNC(=O)[C@@H]1Cc2ccccc2CN1C(=O)CCC(=O)c1ccco1)C(=O)NCC(c1ccccc1)c1ccccc1`, the pEC50 result in data set [1] and in data set [14] was “inactive” throughout. In addition, the inhibition result in data set [3] and in [9] was “inactive” each time. The Efficacy entry in data set [10] and in data set [11] was “inactive” in each case.
For `CC(C)(C)OC(=O)N[C@@H](CCCCNC(=O)[C@@H]1Cc2ccccc2CN1C(=O)CCC(=O)c1cccs1)C(=O)NCC(c1ccccc1)c1ccccc1`, the pEC50 entry in data set [1] and in data set [14] was “inactive” in each case. Besides, the inhibition result in data set [3] and in data set [9] was “inactive” throughout. The Efficacy entry in data set [10] and in data set [11] was “inactive” throughout.
